Experimental data published in ChEMBL document CHEMBL1932994, “Structure-activity relationship studies of S1P agonists with a dihydronaphthalene scaffold” (Bioorg Med Chem Lett, 2012).

Legend:
[1] = molecular target: Sphingosine 1-phosphate receptor 1 (Homo sapiens, UniProt P21453); assay: Agonist activity at human S1P1 receptor expressed in CHO cells assessed as induction of intracellular calcium level; format: functional, cell-based
In short: (§1)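 Intracellular Ca²⁺ rise measured in CHO cells stably expressing human S1P₁ or S1P₃ receptor; EC₅₀ (nM) determined. Some values are the average of two assays.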

[2] = molecular target: Sphingosine 1-phosphate receptor 3 (Homo sapiens, UniProt Q99500); assay: Agonist activity at human S1P3 receptor expressed in CHO cells assessed as induction of intracellular calcium level; format: functional, cell-based; in short: as §1
Mus musculus [3] = assay: Immunomodulatory activity in po dosed mouse assessed as reduction in peripheral lymphocyte count measured after 4 hrs; format: functional
In short: (§2)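 Mice dosed orally over a dose titration; peripheral blood lymphocytes counted 4 h or 24 h after dosing. Each point is the mean % decrease versus vehicle controls (n = 5 per group, treated and control). ED₅₀ (mg/kg) derived from the titration.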

Mus musculus [4] = assay: Immunomodulatory activity in po dosed mouse assessed as reduction in peripheral lymphocyte count measured after 24 hrs; format: functional; in short: as §2
[5] = AUC (0 to infinity) in rat at 1 mg/kg, iv; format: ADME, organism-based; parameters: time infinity, dose 1 mg/kg, route intravenous; details: plasma
[6] = AUC (0 to infinity) in rat at 1 mg/kg, po; format: ADME, organism-based; parameters: time infinity, dose 1 mg/kg, route oral; details: plasma
[7] = Cmax in rat at 1 mg/kg, po; format: ADME, organism-based; parameters: dose 1 mg/kg, route oral; details: in vivo
Plasma = assay: Plasma concentration in rat at 1 mg/kg, po; format: ADME, organism-based; parameters: dose 1 mg/kg, route oral; details: in vivo
[8] = Total clearance in rat at 1 mg/kg, iv; format: ADME, organism-based; parameters: dose 1 mg/kg, route intravenous; details: in vivo
[9] = Half life in rat at 1 mg/kg, iv; format: ADME, organism-based; parameters: dose 1 mg/kg, route intravenous; details: in vivo
[10] = Half life in rat at 1 mg/kg, po; format: ADME, organism-based; parameters: dose 1 mg/kg, route oral; details: in vivo
[11] = Volume of distribution at steady state in rat at 1 mg/kg, iv; format: ADME, organism-based; parameters: dose 1 mg/kg, route intravenous; details: in vivo, read-out: Vdss
[12] = Oral bioavailability in rat at 1 mg/kg; format: ADME, organism-based; details: in vivo
[13] = Tmax in rat at 1 mg/kg, po; format: ADME, organism-based; parameters: dose 1 mg/kg, route oral; details: in vivo
CHO = assay: Selectivity ratio of EC50 for human S1P3 receptor expressed in CHO cells to EC50 for S1P1 receptor expressed in CHO cells; format: cell-based
In short: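 Ratio of EC₅₀ values from intracellular Ca²⁺ stimulation assays in CHO cells stably expressing human S1P₃ versus human S1P₁.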

[14] = Oral bioavailability in rat at 1 mg/kg measured up to 24 hrs; format: ADME, organism-based; details: in vivo
[15] = AUC (0 to infinity) in rat at 1 mg/kg, iv measured up to 24 hrs; format: ADME, organism-based; parameters: time infinity, dose 1 mg/kg, route intravenous; details: plasma
[16] = AUC (0 to infinity) in rat at 1 mg/kg, po measured up to 24 hrs; format: ADME, organism-based; parameters: time infinity, dose 1 mg/kg, route oral; details: plasma

Sequence of Sphingosine 1-phosphate receptor 3 (Q99500 whole entry): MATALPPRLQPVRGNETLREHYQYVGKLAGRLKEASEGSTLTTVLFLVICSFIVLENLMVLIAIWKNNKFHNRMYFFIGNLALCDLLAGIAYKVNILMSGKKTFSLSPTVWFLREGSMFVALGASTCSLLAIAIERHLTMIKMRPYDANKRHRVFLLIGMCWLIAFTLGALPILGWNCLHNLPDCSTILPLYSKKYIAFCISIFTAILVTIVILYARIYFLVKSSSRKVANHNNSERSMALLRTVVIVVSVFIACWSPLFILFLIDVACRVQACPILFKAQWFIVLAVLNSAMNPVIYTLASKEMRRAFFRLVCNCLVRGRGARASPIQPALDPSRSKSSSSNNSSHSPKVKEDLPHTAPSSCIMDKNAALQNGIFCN
Sequence of Sphingosine 1-phosphate receptor 1 (P21453 whole entry): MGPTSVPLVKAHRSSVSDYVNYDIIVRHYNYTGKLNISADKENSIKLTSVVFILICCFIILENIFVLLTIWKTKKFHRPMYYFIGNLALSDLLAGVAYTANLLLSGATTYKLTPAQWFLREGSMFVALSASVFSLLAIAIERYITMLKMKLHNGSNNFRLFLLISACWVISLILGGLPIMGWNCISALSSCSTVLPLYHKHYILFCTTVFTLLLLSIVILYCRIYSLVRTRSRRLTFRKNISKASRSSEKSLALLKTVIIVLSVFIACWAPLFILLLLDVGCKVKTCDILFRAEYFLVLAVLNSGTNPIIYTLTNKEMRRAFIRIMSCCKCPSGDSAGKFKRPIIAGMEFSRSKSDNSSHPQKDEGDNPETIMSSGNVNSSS

Structure (SMILES)	EC50 [1]	EC50 [2]	ED50 (Mus musculus [3])	ED50 (Mus musculus [4])	also measured
CC1=C(CN2CC(C(=O)O)C2)CCc2cc(OCC(C)(C)Cc3ccccc3)ccc21	20 nM	> 30000 nM			
CC1=C(CN2CC(C(=O)O)C2)CCc2cc(OC(C)CCc3ccccc3)ccc21 (stereo unspecified)	20 nM	14000 nM			
CC1=C(CN2CC(C(=O)O)C2)CCc2cc(OCCCc3ccccc3)ccc21.Cl	3 nM	5000 nM	0.4 mg/kg		
CC1=C(CN2CC(C(=O)O)C2)CCc2cc(OCCCCc3ccccc3)ccc21					AUC(0-inf) [6]: 3800 ng·h/mL; Cp (Plasma): 53 ng/mL; half-life [10]: 17 h; bioavailability [12]: 85%; Tmax [13]: 4.7 h
CC1=C(CN2CC(C(=O)O)C2)CCc2cc(OCCCc3cccc(F)c3)ccc21.Cl	4 nM	3900 nM	0.15 mg/kg	0.69 mg/kg	
CC1=C(CN2CC(C(=O)O)C2)CCc2cc(OC[C@H](Cc3ccc(F)cc3)C(C)C)ccc21.Cl	4.5 nM	> 30000 nM		0.68 mg/kg	

Further lines, with some results ahead:

EC50 [1]	EC50 [2]	Structure (SMILES)	ED50 (Mus musculus [3])	ED50 (Mus musculus [4])	also measured
0.84 nM	3200 nM	CC1=C(CN2CC(C(=O)O)C2)CCc2cc(OCCCc3ccc(F)cc3)ccc21.Cl	0.055 mg/kg	0.25 mg/kg	AUC(0-inf) [5]: 5400 ng·h/mL; AUC(0-inf) [6]: 5700 ng·h/mL; Cmax [7]: 159 ng/mL; Cp (Plasma): 88 ng/mL; clearance [8]: 3.2 mL/min/kg; half-life [9]: 21 h; half-life [10]: 24 h; Vd [11]: 5.3 L/kg; bioavailability [12]: 106%; Tmax [13]: 4.7 h
0.55 nM	8200 nM	CC1=C(CN2CC(C(=O)O)C2)CCc2cc(OC[C@@H](C)Cc3ccc(Cl)cc3)ccc21.Cl		0.095 mg/kg	Ratio EC50 (CHO): 15000; AUC(0-inf) [5]: 9000 ng·h/mL; AUC(0-inf) [6]: 5500 ng·h/mL; Cmax [7]: 184 ng/mL; Cp (Plasma): 87 ng/mL; clearance [8]: 2 mL/min/kg; half-life [9]: 27 h; half-life [10]: 20 h; Vd [11]: 3.9 L/kg; bioavailability [12]: 62%; Tmax [13]: 4.7 h
2.7 nM	2900 nM	CC1=C(CN2CC(C(=O)O)C2)CCc2cc(OCCCc3ccccc3F)ccc21.Cl	0.13 mg/kg	0.75 mg/kg	
1.1 nM	29300 nM	CC[C@H](COc1ccc2c(c1)CCC(CN1CC(C(=O)O)C1)=C2C)Cc1ccc(F)cc1.Cl		0.77 mg/kg	
0.37 nM	9450 nM	CC1=C(CN2CC(C(=O)O)C2)CCc2cc(OC[C@@H](C)Cc3ccc(F)cc3)ccc21.Cl		0.22 mg/kg	Cmax [7]: 103 ng/mL; Cp (Plasma): 69 ng/mL; clearance [8]: 4 mL/min/kg; half-life [9]: 19 h; half-life [10]: 57 h; Vd [11]: 5.7 L/kg; Tmax [13]: 4.7 h; bioavailability [14]: 75%; AUC(0-inf) [15]: 2600 ng·h/mL; AUC(0-inf) [16]: 2000 ng·h/mL
0.6 nM	22000 nM	CC1=C(CN2CC(C(=O)O)C2)CCc2cc(OCCC(C)c3ccccc3)ccc21.Cl (racemic)	> 0.3 mg/kg		
0.85 nM	11000 nM	CC1=C(CN2CC(C(=O)O)C2)CCc2cc(OC[C@H](C)Cc3ccc(F)cc3)ccc21.Cl		0.55 mg/kg	
0.66 nM	20800 nM	CC1=C(CN2CC(C(=O)O)C2)CCc2cc(OCC(C)Cc3ccccc3)ccc21.Cl (racemic)	0.19 mg/kg		
